Data: ChEMBL document CHEMBL1135836, “Cyclodextrin-derived host molecules as reversal agents for the neuromuscular blocker rocuronium bromide: synthesis and structure-activity relationships” (J Med Chem, 2002)

Tests used:
Format in all cases: functional
[1] = system: Cavia porcellus; test: In vivo reversal activity versus ~90% block by rocuronium in guinea pig
Method in brief: (§1)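 Male Dunkin-Hartley guinea pigs (600-900 g), anaesthetized ip with pentobarbitone 10 mg/kg plus urethane 1000 mg/kg, tracheotomized and ventilated. Continuous iv rocuronium infusion (~10 nmol kg-1 min-1) was raised to a steady 85-90% block. Increasing iv doses of agent were given cumulatively. ED50 = 50% recovery versus preblock twitch, by regression. Mean ± SEM of at least two experiments, or one.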

[2] = species: Mus musculus; test: In vitro reversal activity versus ~90% block by rocuronium in isolated mouse hemidiaphragm, expressed as effective conc.
[3] = species: Mus musculus; test: In vitro reversal activity versus ~90% block by rocuronium in isolated mouse hemidiaphragm, expressed as % of maximum reversal at 18 uM conc.
[4] = system: Cavia porcellus; test: In vivo reversal activity versus ~90% block by rocuronium in guinea pig, expressed as % of maximum reversal at 8 umol/kg conc.
Method in brief: (§2)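 Male Dunkin-Hartley guinea pigs (600-900 g) anaesthetized ip with pentobarbitone 10 mg/kg plus urethane 1000 mg/kg, tracheotomized and artificially ventilated. Continuous iv rocuronium bromide infusion (~10 nmol kg-1 min-1) raised until steady-state twitch block of 85-90%. Increasing single iv doses of reversal agent given by a separate catheter. Max reversal is peak twitch recovery versus preblock height at highest dose tested; means ± SEM, n ≥ 2 or single experiment.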

[5] = species: Mus musculus; test: In vitro reversal activity versus ~90% block by rocuronium in isolated mouse hemidiaphragm, expressed as % of maximum reversal at 9 uM conc.
[6] = system: Cavia porcellus; test: In vivo reversal activity versus ~90% block by rocuronium in guinea pig, expressed as % of maximum reversal at 3.6 umol/kg conc.; method in brief: as §2
[7] = species: Mus musculus; test: In vitro reversal activity versus ~90% block by rocuronium in isolated mouse hemidiaphragm, expressed as % of maximum reversal at 7.2 uM conc.
[8] = system: Cavia porcellus; test: In vivo reversal activity versus ~90% block by rocuronium in guinea pig, expressed as % of maximum reversal at 2 umol/kg conc.; method in brief: as §2
[9] = system: Cavia porcellus; test: In vivo reversal activity versus ~90% block by rocuronium in guinea pig, expressed as % of maximum reversal at 15 umol/kg conc.; method in brief: as §2
[10] = system: Cavia porcellus; test: In vivo reversal activity versus ~90% block by rocuronium in guinea pig, expressed as % of maximum reversal at 16 umol/kg conc.; method in brief: as §2
[11] = species: Mus musculus; test: In vitro reversal activity versus ~90% block by rocuronium in isolated mouse hemidiaphragm, expressed as % of maximum reversal at 360 uM conc.
[12] = system: Cavia porcellus; test: In vivo reversal activity versus ~90% block by rocuronium in guinea pig, expressed as % of maximum reversal at 1.6 umol/kg conc.; method in brief: as §1
[13] = species: Mus musculus; test: In vitro reversal activity versus ~90% block by rocuronium in isolated mouse hemidiaphragm, expressed as % of maximum reversal
[14] = system: Cavia porcellus; test: In vivo reversal activity versus ~90% block by rocuronium in guinea pig, expressed as % of maximum reversal. at a conc. of 0.08 uM
[15] = system: Cavia porcellus; test: In vivo reversal activity versus ~90% block by rocuronium in guinea pig, expressed as % of maximum reversal at 2.8 umol/kg conc.; method in brief: as §2
[16] = system: Cavia porcellus; test: In vivo reversal activity versus ~90% block by rocuronium in guinea pig, expressed as % of maximum reversal at 31.8 umol/kg conc.; method in brief: as §2

SMILES: CC(CSCC1O[C@@H]2O[C@@H]3C(CSCC(C)C(=O)[O-])O[C@H](O[C@@H]4C(CSCC(C)C(=O)[O-])O[C@H](O[C@@H]5C(CSCC(C)C(=O)[O-])O[C@H](O[C@@H]6C(CSCC(C)C(=O)[O-])O[C@H](O[C@@H]7C(CSCC(C)C(=O)[O-])O[C@H](O[C@@H]8C(CSCC(C)C(=O)[O-])O[C@H](O[C@@H]9C(CSCC(C)C(=O)[O-])O[C@H](O[C@H]1C(O)C2O)C(O)C9O)C(O)C8O)C(O)C7O)C(O)C6O)C(O)C5O)C(O)C4O)C(O)C3O)C(=O)[O-].[Na+].[Na+].[Na+].[Na+].[Na+].[Na+].[Na+].[Na+] (stereo not given in full)
- ED50 [1]: 0.73 µmol/kg
- EC50 [2]: 9.5 µM
- Max reversal [3]: 77.5%
- Max reversal [4]: 97.8%

SMILES: OCCCSCC1O[C@@H]2O[C@@H]3C(CSCCCO)O[C@H](O[C@@H]4C(CSCCCO)O[C@H](O[C@@H]5C(CSCCCO)O[C@H](O[C@@H]6C(CSCCCO)O[C@H](O[C@@H]7C(CSCCCO)O[C@H](O[C@@H]8C(CSCCCO)O[C@H](O[C@@H]9C(CSCCCO)O[C@H](O[C@H]1C(O)C2O)C(O)C9O)C(O)C8O)C(O)C7O)C(O)C6O)C(O)C5O)C(O)C4O)C(O)C3O (stereo not given in full)
- ED50 [1]: 0.52 µmol/kg
- EC50 [2]: 4.1 µM
- Max reversal [5]: 96.5%
- Max reversal [6]: 98.3%

SMILES: O=C([O-])Cc1cccc(SCC2O[C@@H]3O[C@@H]4C(CSc5cccc(CC(=O)[O-])c5)O[C@H](O[C@@H]5C(CSc6cccc(CC(=O)[O-])c6)O[C@H](O[C@@H]6C(CSc7cccc(CC(=O)[O-])c7)O[C@H](O[C@@H]7C(CSc8cccc(CC(=O)[O-])c8)O[C@H](O[C@@H]8C(CSc9cccc(CC(=O)[O-])c9)O[C@H](O[C@@H]9C(CSc%10cccc(CC(=O)[O-])c%10)O[C@H](O[C@@H]%10C(CSc%11cccc(CC(=O)[O-])c%11)O[C@H](O[C@H]2C(O)C3O)C(O)C%10O)C(O)C9O)C(O)C8O)C(O)C7O)C(O)C6O)C(O)C5O)C(O)C4O)c1.[Na+].[Na+].[Na+].[Na+].[Na+].[Na+].[Na+].[Na+] (stereo not given in full)
- Max reversal [7]: 99.1%
- ED50 [1]: 0.53 µmol/kg
- EC50 [2]: 1.7 µM
- Max reversal [8]: 104.6%

SMILES: CC(C)(CSCC1O[C@@H]2O[C@@H]3C(CSCC(C)(C)C(=O)[O-])O[C@H](O[C@@H]4C(CSCC(C)(C)C(=O)[O-])O[C@H](O[C@@H]5C(CSCC(C)(C)C(=O)[O-])O[C@H](O[C@@H]6C(CSCC(C)(C)C(=O)[O-])O[C@H](O[C@@H]7C(CSCC(C)(C)C(=O)[O-])O[C@H](O[C@@H]8C(CSCC(C)(C)C(=O)[O-])O[C@H](O[C@@H]9C(CSCC(C)(C)C(=O)[O-])O[C@H](O[C@H]1C(O)C2O)C(O)C9O)C(O)C8O)C(O)C7O)C(O)C6O)C(O)C5O)C(O)C4O)C(O)C3O)C(=O)[O-].[Na+].[Na+].[Na+].[Na+].[Na+].[Na+].[Na+].[Na+] (stereo not given in full)
- ED50 [1]: 1.32 µmol/kg
- EC50 [2]: 20.3 µM
- Max reversal [3]: 47.6%
- Max reversal [9]: 98.8%

SMILES: O=C([O-])CCSCC1O[C@@H]2O[C@@H]3C(CSCCC(=O)[O-])O[C@H](O[C@@H]4C(CSCCC(=O)[O-])O[C@H](O[C@@H]5C(CSCCC(=O)[O-])O[C@H](O[C@@H]6C(CSCCC(=O)[O-])O[C@H](O[C@@H]7C(CSCCC(=O)[O-])O[C@H](O[C@H]1C(O)C2O)C(O)C7O)C(O)C6O)C(O)C5O)C(O)C4O)C(O)C3O.[Na+].[Na+].[Na+].[Na+].[Na+].[Na+] (stereo not given in full)
- ED50 [1]: > 16 µmol/kg
- Max reversal [10]: 3.2%
- EC50 [2]: > 360 µM
- Max reversal [11]: 0%

SMILES: O=C([O-])c1ccccc1C(=O)NCCCSCC1O[C@@H]2O[C@@H]3C(CSCCCNC(=O)c4ccccc4C(=O)[O-])O[C@H](O[C@@H]4C(CSCCCNC(=O)c5ccccc5C(=O)[O-])O[C@H](O[C@@H]5C(CSCCCNC(=O)c6ccccc6C(=O)[O-])O[C@H](O[C@@H]6C(CSCCCNC(=O)c7ccccc7C(=O)[O-])O[C@H](O[C@@H]7C(CSCCCNC(=O)c8ccccc8C(=O)[O-])O[C@H](O[C@@H]8C(CSCCCNC(=O)c9ccccc9C(=O)[O-])O[C@H](O[C@@H]9C(CSCCCNC(=O)c%10ccccc%10C(=O)[O-])O[C@H](O[C@H]1C(O)C2O)C(O)C9O)C(O)C8O)C(O)C7O)C(O)C6O)C(O)C5O)C(O)C4O)C(O)C3O.[Na+].[Na+].[Na+].[Na+].[Na+].[Na+].[Na+].[Na+] (stereo not given in full)
- Max reversal [7]: 90.7%
- Max reversal [12]: 83%
- ED50 [1]: 0.27 µmol/kg
- EC50 [2]: 0.1 µM

SMILES: CN(C)C(=O)Oc1cccc([N+](C)(C)C)c1.[Br-] [NEOSTIGMINE BROMIDE]
- Max reversal [13]: 74.4%
- ED50 [1]: 0.04 µmol/kg
- Max reversal [14]: 65.3%
- EC50 [2]: 0.9 µM

SMILES: O=C([O-])CCc1ccc(SCC2O[C@@H]3O[C@@H]4C(CSc5ccc(CCC(=O)[O-])cc5)O[C@H](O[C@@H]5C(CSc6ccc(CCC(=O)[O-])cc6)O[C@H](O[C@@H]6C(CSc7ccc(CCC(=O)[O-])cc7)O[C@H](O[C@@H]7C(CSc8ccc(CCC(=O)[O-])cc8)O[C@H](O[C@@H]8C(CSc9ccc(CCC(=O)[O-])cc9)O[C@H](O[C@@H]9C(CSc%10ccc(CCC(=O)[O-])cc%10)O[C@H](O[C@@H]%10C(CSc%11ccc(CCC(=O)[O-])cc%11)O[C@H](O[C@H]2C(O)C3O)C(O)C%10O)C(O)C9O)C(O)C8O)C(O)C7O)C(O)C6O)C(O)C5O)C(O)C4O)cc1.[Na+].[Na+].[Na+].[Na+].[Na+].[Na+].[Na+].[Na+] (stereo not given in full)
- Max reversal [7]: 95.4%
- ED50 [1]: 1.01 µmol/kg
- EC50 [2]: 3 µM
- Max reversal [15]: 94.3%

SMILES: O=C([O-])CCc1ccc(SCC2O[C@@H]3O[C@@H]4C(CO)O[C@H](O[C@@H]5C(CO)O[C@H](O[C@@H]6C(CO)O[C@H](O[C@@H]7C(CO)O[C@H](O[C@@H]8C(CO)O[C@H](O[C@@H]9C(CO)O[C@H](O[C@@H]%10C(CO)O[C@H](O[C@H]2C(O)C3O)C(O)C%10O)C(O)C9O)C(O)C8O)C(O)C7O)C(O)C6O)C(O)C5O)C(O)C4O)cc1.[Na+] (stereo not given in full)
- ED50 [1]: 3.33 µmol/kg
- EC50 [2]: 32.8 µM
- Max reversal [16]: 93.8%
- Max reversal [3]: 36.2%

SMILES: OCCSCC1O[C@@H]2O[C@@H]3C(CSCCO)O[C@H](O[C@@H]4C(CSCCO)O[C@H](O[C@@H]5C(CSCCO)O[C@H](O[C@@H]6C(CSCCO)O[C@H](O[C@@H]7C(CSCCO)O[C@H](O[C@@H]8C(CSCCO)O[C@H](O[C@@H]9C(CSCCO)O[C@H](O[C@H]1C(O)C2O)C(O)C9O)C(O)C8O)C(O)C7O)C(O)C6O)C(O)C5O)C(O)C4O)C(O)C3O (stereo not given in full)
- Max reversal [7]: 86.4%
- ED50 [1]: 0.21 µmol/kg
- EC50 [2]: 4 µM
- Max reversal [8]: 95.8%
